Results from paper PMC12366125 (ACS Medicinal Chemistry Letters, 2025).
Read-outs that look alike come from different tables or passages of the source.

What was measured:
[1] = test system: A. baumannii AB5075; experiment: Broth microdilution standalone MIC; format: cell-based; details: Acinetobacter baumannii, AB5075, read-out: standalone MIC against AB5075
[2] = test system: HepG2 cells; experiment: XTT cell viability assay with HepG2 cells; format: cell-based, human; details: for IC50: Homo sapiens; for TI: HepG2 IC50 / adjuvant concentration that reduces CLR MIC to breakpoint
How it was run: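 Cytotoxicity is tested on HepG2 human hepatoma cells, using lead cyclized-linker 2-AI-benzimidazole conjugates and their parent amide analogues. IC50 is taken from dose-response curves. […] TI is not calculated for compounds without adjuvant activity.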

[3] = test system: A. baumannii AB19606; experiment: Broth microdilution standalone MIC; format: cell-based; details: Acinetobacter baumannii, AB19606, read-out: standalone MIC against AB19606
[4] = test system: AB4957; experiment: CLR potentiation, clinical isolate; format: cell-based, Acinetobacter baumannii; details: adjuvant at 10 μM
[5] = test system: AB4027; experiment: CLR potentiation, clinical isolate; format: cell-based, Acinetobacter baumannii; details: adjuvant at 10 μM
[6] = test system: AB2828; experiment: CLR potentiation, clinical isolate; format: cell-based, Acinetobacter baumannii; details: adjuvant at 10 μM
[7] = test system: AB4448; experiment: CLR potentiation, clinical isolate; format: cell-based, Acinetobacter baumannii; details: adjuvant at 10 μM
[8] = test system: AB5674; experiment: CLR potentiation, clinical isolate; format: cell-based, Acinetobacter baumannii; details: adjuvant at 10 μM
[9] = test system: AB3806; experiment: CLR potentiation, clinical isolate; format: cell-based, Acinetobacter baumannii; details: adjuvant at 10 μM
[10] = test system: AB5001; experiment: CLR potentiation, clinical isolate; format: cell-based, Acinetobacter baumannii; details: adjuvant at 10 μM
[11] = test system: AB4857; experiment: CLR potentiation, clinical isolate; format: cell-based, Acinetobacter baumannii; details: adjuvant at 10 μM
[12] = test system: AB5197; experiment: CLR potentiation, clinical isolate; format: cell-based, Acinetobacter baumannii; details: adjuvant at 10 μM
[13] = test system: AB4052; experiment: CLR potentiation, clinical isolate; format: cell-based, Acinetobacter baumannii; details: adjuvant at 10 μM
[14] = test system: AB8967; experiment: CLR potentiation, clinical isolate; format: cell-based, Acinetobacter baumannii; details: adjuvant at 10 μM
[15] = test system: AB4025; experiment: CLR potentiation, clinical isolate; format: cell-based, Acinetobacter baumannii; details: adjuvant at 10 μM
[16] = test system: AB4795; experiment: CLR potentiation, clinical isolate; format: cell-based, Acinetobacter baumannii; details: adjuvant at 10 μM
[17] = test system: AB5256; experiment: CLR potentiation, clinical isolate; format: cell-based, Acinetobacter baumannii; details: adjuvant at 10 μM
[18] = test system: AB4556; experiment: CLR potentiation, clinical isolate; format: cell-based, Acinetobacter baumannii; details: adjuvant at 10 μM
[19] = test system: AB4878; experiment: CLR potentiation, clinical isolate; format: cell-based, Acinetobacter baumannii; details: adjuvant at 10 μM
[20] = test system: AB4498; experiment: CLR potentiation, clinical isolate; format: cell-based, Acinetobacter baumannii; details: adjuvant at 10 μM
[21] = test system: AB4026; experiment: CLR potentiation, clinical isolate; format: cell-based, Acinetobacter baumannii; details: adjuvant at 10 μM
[22] = test system: AB3560; experiment: CLR potentiation, clinical isolate; format: cell-based, Acinetobacter baumannii; details: adjuvant at 10 μM
[23] = test system: AB3785; experiment: CLR potentiation, clinical isolate; format: cell-based, Acinetobacter baumannii; details: adjuvant at 10 μM
[24] = test system: AB4490; experiment: CLR potentiation, clinical isolate; format: cell-based, Acinetobacter baumannii; details: adjuvant at 10 μM
[25] = test system: AB5711; experiment: CLR potentiation, clinical isolate; format: cell-based, Acinetobacter baumannii; details: adjuvant at 10 μM
[26] = test system: AB3927; experiment: CLR potentiation, clinical isolate; format: cell-based, Acinetobacter baumannii; details: adjuvant at 10 μM
[27] = test system: AB4269; experiment: CLR potentiation, clinical isolate; format: cell-based, Acinetobacter baumannii; details: adjuvant at 10 μM
[28] = test system: AB4991; experiment: CLR potentiation, clinical isolate; format: cell-based, Acinetobacter baumannii; details: adjuvant at 10 μM
[29] = test system: A. baumannii AB5075; experiment: Checkerboard assay colistin and compound; format: cell-based, Acinetobacter baumannii; details: COL alone
[30] = HepG2, 24 h, read-out: HepG2 IC50

Q: Which MIC [1] does the source give for `Nc1nc(-c2ccc3nc(-c4cc(Cl)cc(Cl)c4)[nH]c3c2)c[nH]1` [Compound 2] here?
A: Its MIC is over 200 µM.

Q: And the IC50 ([2]; HepG2, read-out: IC50 against HepG2 cells)?
A: The IC50 was 69.8 µM.

Q: What about the MIC [3] of the same compound?
A: Its MIC is over 200 µM.

Q: `Cl.Nc1nc(-c2ccc3nc(-c4ccc(Cl)c(Cl)c4)[nH]c3c2)c[nH]1` [Compound 5] was tested. Which “CLR MIC fold reduction” value [4] did it give?
A: Its value is 4 fold.

Q: And the “CLR MIC fold reduction” value [5]?
A: Its value is 16 fold.

Q: What about the “CLR MIC fold reduction” value [6] of the same compound?
A: The value was 8 fold.

Q: And the “CLR MIC fold reduction” value [7]?
A: Its value is 16 fold.

Q: And the “CLR MIC fold reduction” value [8]?
A: The value was 64 fold.

Q: And the “CLR MIC fold reduction” value [9]?
A: Its value is 4 [4] fold.

Q: And the “CLR MIC fold reduction” value [10]?
A: The value was 16 fold.

Q: What about the “CLR MIC fold reduction” value [11] of the same compound?
A: The value was 4 fold.

Q: What about the MIC [1] of the same compound?
A: The MIC was at least 200 µM.

Q: What about the “CLR MIC fold reduction” value [12] of the same compound?
A: Its value is 8 [8] fold.

Q: What about the “CLR MIC fold reduction” value [13] of the same compound?
A: The value was 16 fold.

Q: What about the “CLR MIC fold reduction” value [14] of the same compound?
A: The value was 32 fold.

Q: What about the “CLR MIC fold reduction” value [15] of the same compound?
A: Its value is 16 fold.

Q: And the “CLR MIC fold reduction” value [16]?
A: Its value is 8 fold.

Q: And the “CLR MIC fold reduction” value [17]?
A: The value was 512 fold.

Q: And the “CLR MIC fold reduction” value [18]?
A: The value was 4 [4] fold.

Q: And the “CLR MIC fold reduction” value [19]?
A: Its value is 16 fold.

Q: And the “CLR MIC fold reduction” value [20]?
A: Its value is 8 [8] fold.

Q: What about the TI [2] of the same compound?
A: The TI was 9.7–9.9.

Q: What about the IC50 [2, 30] of the same compound?
A: The IC50 was 73.5 ± 1.1 µM.

Q: And the “CLR MIC fold reduction” value [21]?
A: Its value is 32 fold.

Q: And the “CLR MIC fold reduction” value [22]?
A: The value was 4 fold.

Q: What about the “CLR MIC fold reduction” value [23] of the same compound?
A: The value was 64 fold.

Q: What about the MIC [3] of the same compound?
A: Its MIC is at least 200 µM.

Q: And the “CLR MIC fold reduction” value [24]?
A: Its value is 4 fold.

Q: And the “CLR MIC fold reduction” value [25]?
A: Its value is 16 fold.

Q: And the “CLR MIC fold reduction” value [26]?
A: Its value is 16 fold.

Q: What about the “CLR MIC fold reduction” value [27] of the same compound?
A: The value was 32 fold.

Q: And the “CLR MIC fold reduction” value [28]?
A: Its value is 8 fold.

Q: Which MIC [1] does the source give for `Nc1nc(-c2ccc3nc(-c4cc(Cl)c(Cl)c(Cl)c4)[nH]c3c2)c[nH]1` [Compound 6] here?
A: Its MIC is at least 200 µM.

Q: And the MIC [3]?
A: Its MIC is at least 200 µM.

Q: With `Nc1nc(-c2ccc3nc(-c4ccc(Cl)cc4)[nH]c3c2)c[nH]1` [Compound 7] as the compound, how does the MIC [1] read?
A: The MIC was at least 200 µM.

Q: What about the MIC [3] of the same compound?
A: Its MIC is at least 200 µM.

Q: Which results are given for `Nc1nc(-c2ccc3nc(-c4cccc(Cl)c4)[nH]c3c2)c[nH]1` [Compound 8]?
A: MIC [1]: ≥ 200 µM; MIC [3]: ≥ 200 µM

Q: Which results are given for `Nc1nc(-c2ccc3nc(-c4ccccc4Cl)[nH]c3c2)c[nH]1` [Compound 9]?
A: MIC [1]: ≥ 200 µM; MIC [3]: ≥ 200 µM

Q: Which results are given for `Nc1nc(-c2ccc3nc(-c4cccc(Cl)c4Cl)[nH]c3c2)c[nH]1` [Compound 10]?
A: MIC [1]: ≥ 200 µM; MIC [3]: ≥ 200 µM

Q: `Nc1nc(-c2ccc3nc(-c4ccc(Cl)cc4Cl)[nH]c3c2)c[nH]1` [Compound 11] was tested. Which MIC [1] did it give?
A: The MIC was at least 200 µM.

Q: And the MIC [3]?
A: Its MIC is at least 200 µM.

Q: With `Nc1nc(-c2ccc3nc(-c4cc(Cl)ccc4Cl)[nH]c3c2)c[nH]1` [Compound 12] as the compound, how does the MIC [1] read?
A: Its MIC is at least 200 µM.

Q: What about the MIC [3] of the same compound?
A: The MIC was at least 200 µM.

Q: What does the source list for `COc1cc(OC)cc(-c2nc3ccc(-c4c[nH]c(N)n4)cc3[nH]2)c1` [Compound 15]?
A: MIC [1]: ≥ 200 µM; MIC [3]: ≥ 200 µM

Q: How did the MIC [1] turn out when `Cc1cc(C)cc(-c2nc3ccc(-c4c[nH]c(N)n4)cc3[nH]2)c1` [Compound 16] was run?
A: The MIC was at least 200 µM.

Q: And the MIC [3]?
A: Its MIC is at least 200 µM.

Q: Which results are given for `Cc1ccc(-c2nc3ccc(-c4c[nH]c(N)n4)cc3[nH]2)cc1C` [Compound 17]?
A: MIC [1]: ≥ 200 µM; MIC [3]: ≥ 200 µM

Q: Which results are given for `Cl.Nc1nc(-c2ccc3nc(-c4ccc(Cl)c(C(F)(F)F)c4)[nH]c3c2)c[nH]1` [Compound 25]?
A: CLR MIC fold reduction [4]: 2 fold; CLR MIC fold reduction [5]: 32 fold; CLR MIC fold reduction [6]: 16 fold; CLR MIC fold reduction [7]: 32 fold; CLR MIC fold reduction [8]: 128 fold; CLR MIC fold reduction [9]: 32 fold; CLR MIC fold reduction [10]: 32 fold; CLR MIC fold reduction [11]: 16 fold; MIC [1]: 50 µM; CLR MIC fold reduction [12]: 32 fold; CLR MIC fold reduction [13]: 4 fold; CLR MIC fold reduction [14]: 64 fold; CLR MIC fold reduction [15]: 16 fold; CLR MIC fold reduction [16]: 16 fold; CLR MIC fold reduction [17]: 128 fold; CLR MIC fold reduction [18]: 8 fold; CLR MIC fold reduction [19]: 32 fold; CLR MIC fold reduction [20]: 8 [8] fold; TI [2]: 18.7–19.0; IC50 [2, 30]: 141.6 ± 1.1 µM; CLR MIC fold reduction [21]: 32 fold; CLR MIC fold reduction [22]: 16 fold; CLR MIC fold reduction [23]: 32 fold; MIC [3]: 50 µM; CLR MIC fold reduction [24]: 64 fold; CLR MIC fold reduction [25]: 64 fold; CLR MIC fold reduction [26]: 128 fold; CLR MIC fold reduction [27]: 2 fold; CLR MIC fold reduction [28]: 32 fold

Q: colistin was tested. Which “COL MIC against AB5075” value [29] did it give?
A: The value was 1 µg/mL.
